Data from ChEMBL document CHEMBL2346640, “Bromo-deaza-SAH: a potent and selective DOT1L inhibitor” (Bioorg Med Chem, 2013).
The source made the active and inactive calls. The rule behind the calls is not given here.

Assays:
[1] = target: T1, Histone-lysine N-methyltransferase SETD7 (Homo sapiens) (UniProt Q8WTS6); test: Inhibition of SETD7 (unknown origin) using [3H]SAM assessed as inhibition of biotinylated-H3 (1 to 25 amino acid residues) methylation at 0.1 to 100 uM after 1 hr by scintillation proximity assay
T1 sequence (whole entry): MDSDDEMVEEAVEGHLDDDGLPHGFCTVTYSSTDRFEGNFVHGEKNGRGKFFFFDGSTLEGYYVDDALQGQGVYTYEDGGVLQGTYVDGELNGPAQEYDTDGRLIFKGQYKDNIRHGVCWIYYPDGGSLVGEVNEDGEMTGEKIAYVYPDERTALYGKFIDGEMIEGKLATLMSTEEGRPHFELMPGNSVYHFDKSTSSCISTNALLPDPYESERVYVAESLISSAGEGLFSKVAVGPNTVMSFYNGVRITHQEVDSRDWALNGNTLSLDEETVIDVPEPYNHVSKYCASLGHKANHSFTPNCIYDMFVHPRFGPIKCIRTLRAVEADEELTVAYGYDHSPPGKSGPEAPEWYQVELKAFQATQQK
Procedure, shortened: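 Triplicates, 1 h at room temperature, compound at 100 nM–100 µM. Guanidine HCl stop, then Flashplate CPM normalised to controls. Ki = IC50/2.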

[2] = target: Histone-lysine N-methyltransferase 2A (Homo sapiens) (UniProt Q03164); test: Inhibition of MLL1 (unknown origin) using [3H]SAM assessed as inhibition of biotinylated-H3 (1 to 25 amino acid residues) methylation at 0.1 to 100 uM after 1 hr by scintillation proximity assay
[3] = target: Protein arginine N-methyltransferase 5 (Homo sapiens, UniProt O14744); test: Inhibition of PRMT5 (unknown origin) using [3H]SAM after 1 hr by scintillation proximity assay
Procedure, shortened: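 Triplicates, 1 h at room temperature, compound at 100 nM–100 µM. Guanidine quench, then Flashplate counting. Ki calculated as IC50/2.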

Homo sapiens = organism: Homo sapiens; test: Inhibition of PRC2 complex (unknown origin) using [3H]SAM assessed as inhibition of biotinylated-H3 (21 to 44 amino acid residues) methylation at 0.1 to 100 uM after 1 hr by scintillation proximity assay
[4] = target: DNA (cytosine-5)-methyltransferase 1 (Homo sapiens, UniProt P26358); test: Inhibition of DNMT1 (unknown origin) using [3H]-SAM assessed as inhibition of dsDNA methylation after 1 hr by scintillation proximity assay
Procedure, shortened: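 Incubated 1 h at 37 °C, quenched with guanidine HCl, then counted on a Flashplate. IC50 was taken at the SAM Km and converted to Ki as IC50/2.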

[5] = target: Histone-lysine N-methyltransferase SUV39H2 (Homo sapiens) (UniProt Q9H5I1); test: Inhibition of SUV39H2 (unknown origin) using [3H]SAM assessed as inhibition of biotinylated-H3 (1 to 25 amino acid residues) methylation at 0.1 to 100 uM after 1 hr by scintillation proximity assay
Procedure, shortened: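 Triplicate 1 h room-temperature reactions with compound at 100 nM–100 µM. Read on Flashplate after guanidine quench. Ki = IC50/2.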

[6] = target: T2, Histone-lysine N-methyltransferase EHMT2 (Homo sapiens) (UniProt Q96KQ7); test: Inhibition of G9a (unknown origin) using [3H]SAM assessed as inhibition of biotinylated-H3 (1 to 25 amino acid residues) methylation after 1 hr by scintillation proximity assay
T2 sequence (whole entry): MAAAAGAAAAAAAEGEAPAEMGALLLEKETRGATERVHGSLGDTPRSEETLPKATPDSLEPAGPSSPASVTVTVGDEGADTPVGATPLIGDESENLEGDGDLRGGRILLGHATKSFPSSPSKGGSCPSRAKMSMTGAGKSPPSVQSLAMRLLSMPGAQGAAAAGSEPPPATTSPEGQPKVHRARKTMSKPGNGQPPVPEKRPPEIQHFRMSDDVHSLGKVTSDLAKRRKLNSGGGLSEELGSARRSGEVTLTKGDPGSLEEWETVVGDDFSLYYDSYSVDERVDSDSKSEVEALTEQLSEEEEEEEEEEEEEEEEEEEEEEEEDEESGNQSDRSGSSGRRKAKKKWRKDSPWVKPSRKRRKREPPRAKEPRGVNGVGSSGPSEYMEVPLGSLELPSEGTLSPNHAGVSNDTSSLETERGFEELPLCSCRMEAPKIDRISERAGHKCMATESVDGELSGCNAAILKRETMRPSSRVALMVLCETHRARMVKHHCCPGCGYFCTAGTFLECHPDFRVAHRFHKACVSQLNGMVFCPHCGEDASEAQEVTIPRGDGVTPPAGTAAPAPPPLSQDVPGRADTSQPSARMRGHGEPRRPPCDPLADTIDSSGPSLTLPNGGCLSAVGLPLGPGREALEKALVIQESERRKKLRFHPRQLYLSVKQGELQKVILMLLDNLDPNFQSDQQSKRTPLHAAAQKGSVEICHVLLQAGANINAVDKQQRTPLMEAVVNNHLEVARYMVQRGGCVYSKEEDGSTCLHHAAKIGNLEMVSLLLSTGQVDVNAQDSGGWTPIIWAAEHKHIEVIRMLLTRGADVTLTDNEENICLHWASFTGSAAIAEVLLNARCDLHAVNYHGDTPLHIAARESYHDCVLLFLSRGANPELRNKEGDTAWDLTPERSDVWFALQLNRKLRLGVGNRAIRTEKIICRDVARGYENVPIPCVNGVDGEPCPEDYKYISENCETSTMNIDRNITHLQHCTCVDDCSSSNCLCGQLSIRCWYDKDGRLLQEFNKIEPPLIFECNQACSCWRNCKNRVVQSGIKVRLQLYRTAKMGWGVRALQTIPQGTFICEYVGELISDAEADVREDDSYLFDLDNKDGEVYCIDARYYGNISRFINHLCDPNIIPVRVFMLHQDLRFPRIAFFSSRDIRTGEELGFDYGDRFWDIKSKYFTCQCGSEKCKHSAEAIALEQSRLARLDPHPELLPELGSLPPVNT
Procedure, shortened: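 Triplicates, 1 h at room temperature. Guanidine HCl stop, then Flashplate CPM. Compound at 100 nM–100 µM. Activity normalised to no-compound (100%) and no-enzyme (0%) controls. Ki = IC50/2.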

[7] = target: T3, Nicotinamide N-methyltransferase (Homo sapiens, UniProt P40261); test: Inhibition of recombinant full length human NNMT measured for 30 mins by SAHH-coupled fluorescence assay
T3 sequence (P40261 whole entry): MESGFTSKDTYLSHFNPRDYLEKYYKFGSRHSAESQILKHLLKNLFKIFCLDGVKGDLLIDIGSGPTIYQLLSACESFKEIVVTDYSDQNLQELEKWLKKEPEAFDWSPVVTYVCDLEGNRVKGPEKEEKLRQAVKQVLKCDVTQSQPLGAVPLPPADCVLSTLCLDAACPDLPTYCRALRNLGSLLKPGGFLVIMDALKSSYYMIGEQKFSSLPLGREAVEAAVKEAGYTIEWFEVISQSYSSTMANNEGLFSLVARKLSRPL
Procedure, shortened: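 Compound at 0.1–100 µM. Fluorescence (ex 360, em 528 nm) followed for 30 min; rates taken from initial linear slopes and expressed as % activity. IC50 from a four-parameter logistic fit; SD from three independent experiments.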

[8] = target: T4, N-lysine methyltransferase KMT5A (Homo sapiens) (UniProt Q9NQR1); test: Inhibition of SETD8 (unknown origin) using [3H]SAM assessed as inhibition of biotinylated-H4 (1 to 24 amino acid residues) methylation at 0.1 to 100 uM after 1 hr by scintillation proximity assay
T4 sequence (whole entry): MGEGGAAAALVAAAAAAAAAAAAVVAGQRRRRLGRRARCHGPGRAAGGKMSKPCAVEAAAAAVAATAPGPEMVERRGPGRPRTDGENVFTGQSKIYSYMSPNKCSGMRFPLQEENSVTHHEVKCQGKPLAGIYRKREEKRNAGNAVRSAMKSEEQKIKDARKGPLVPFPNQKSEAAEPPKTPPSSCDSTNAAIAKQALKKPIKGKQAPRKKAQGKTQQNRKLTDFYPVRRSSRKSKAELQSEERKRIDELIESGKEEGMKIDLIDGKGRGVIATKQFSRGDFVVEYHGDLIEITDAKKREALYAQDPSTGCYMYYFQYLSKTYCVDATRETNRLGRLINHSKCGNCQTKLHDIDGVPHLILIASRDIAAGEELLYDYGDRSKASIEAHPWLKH

[9] = target: T5, Histone-lysine N-methyltransferase EHMT1 (Homo sapiens) (UniProt Q9H9B1); test: Inhibition of EHMT1 (unknown origin) using [3H]SAM assessed as inhibition of biotinylated-H3 (1 to 25 amino acid residues) methylation at 0.1 to 100 uM after 1 hr by scintillation proximity assay
T5 sequence (whole entry): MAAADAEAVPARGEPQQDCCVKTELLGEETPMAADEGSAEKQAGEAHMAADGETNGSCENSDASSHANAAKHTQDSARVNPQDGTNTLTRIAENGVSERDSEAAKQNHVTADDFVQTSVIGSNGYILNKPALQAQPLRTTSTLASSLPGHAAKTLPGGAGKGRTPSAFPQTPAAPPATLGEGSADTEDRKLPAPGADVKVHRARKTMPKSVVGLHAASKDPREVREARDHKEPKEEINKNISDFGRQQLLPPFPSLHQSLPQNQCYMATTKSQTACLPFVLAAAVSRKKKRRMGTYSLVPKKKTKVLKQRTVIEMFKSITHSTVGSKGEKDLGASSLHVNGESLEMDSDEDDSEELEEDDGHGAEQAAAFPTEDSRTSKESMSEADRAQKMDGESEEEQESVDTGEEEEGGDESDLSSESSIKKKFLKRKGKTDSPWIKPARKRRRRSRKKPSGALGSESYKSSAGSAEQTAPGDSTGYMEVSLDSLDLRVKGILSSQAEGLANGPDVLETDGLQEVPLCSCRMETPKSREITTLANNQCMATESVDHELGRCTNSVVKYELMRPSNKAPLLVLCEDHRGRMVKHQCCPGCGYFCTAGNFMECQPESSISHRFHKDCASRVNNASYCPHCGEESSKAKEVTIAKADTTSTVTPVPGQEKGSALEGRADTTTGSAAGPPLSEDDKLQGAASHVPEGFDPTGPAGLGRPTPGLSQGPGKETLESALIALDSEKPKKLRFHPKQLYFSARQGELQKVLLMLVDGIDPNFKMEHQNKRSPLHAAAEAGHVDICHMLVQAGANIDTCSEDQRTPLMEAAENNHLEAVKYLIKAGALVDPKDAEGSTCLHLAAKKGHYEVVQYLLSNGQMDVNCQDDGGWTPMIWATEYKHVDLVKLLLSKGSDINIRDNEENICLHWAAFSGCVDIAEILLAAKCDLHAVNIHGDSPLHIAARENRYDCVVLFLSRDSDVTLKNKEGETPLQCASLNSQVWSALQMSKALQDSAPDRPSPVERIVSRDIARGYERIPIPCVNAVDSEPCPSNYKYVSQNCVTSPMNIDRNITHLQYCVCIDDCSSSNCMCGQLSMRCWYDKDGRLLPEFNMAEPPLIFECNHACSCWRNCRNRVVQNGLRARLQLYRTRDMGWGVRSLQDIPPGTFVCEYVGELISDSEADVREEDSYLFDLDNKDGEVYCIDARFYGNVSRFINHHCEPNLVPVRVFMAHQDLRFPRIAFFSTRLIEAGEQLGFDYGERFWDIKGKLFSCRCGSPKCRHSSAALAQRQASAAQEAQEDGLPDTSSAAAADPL
Procedure, shortened: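 Triplicates, 1 h at room temperature. Compound range 100 nM–100 µM. Guanidine stop, then Flashplate counting against no-compound and no-enzyme controls. Ki derived as IC50/2.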

[10] = target: Protein arginine N-methyltransferase 3 (Homo sapiens, UniProt O60678); test: Inhibition of PRMT3 (unknown origin) using [3H]SAM assessed as inhibition of biotinylated-H4 (1 to 24 amino acid residues) methylation after 1 hr by scintillation proximity assay
Protein arginine N-methyltransferase 3, sequence (O60678 whole entry, the tested form may be a part): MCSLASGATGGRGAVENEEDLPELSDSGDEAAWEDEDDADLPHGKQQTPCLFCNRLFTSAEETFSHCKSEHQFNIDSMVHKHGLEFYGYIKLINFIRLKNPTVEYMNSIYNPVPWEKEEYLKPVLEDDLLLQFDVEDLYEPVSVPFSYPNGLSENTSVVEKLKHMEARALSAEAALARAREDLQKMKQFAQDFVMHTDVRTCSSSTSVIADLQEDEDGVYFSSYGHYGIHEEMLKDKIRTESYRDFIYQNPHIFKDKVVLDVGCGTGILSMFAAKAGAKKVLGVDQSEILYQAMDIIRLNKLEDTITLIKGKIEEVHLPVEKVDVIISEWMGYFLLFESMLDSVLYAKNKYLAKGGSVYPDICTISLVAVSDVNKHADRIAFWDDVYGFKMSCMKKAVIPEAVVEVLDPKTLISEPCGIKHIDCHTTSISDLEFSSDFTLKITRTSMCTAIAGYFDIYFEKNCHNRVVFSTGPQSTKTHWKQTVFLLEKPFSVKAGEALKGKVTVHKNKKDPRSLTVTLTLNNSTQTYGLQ

Protein arginine N-methyltransferase 5, sequence (O14744 whole entry): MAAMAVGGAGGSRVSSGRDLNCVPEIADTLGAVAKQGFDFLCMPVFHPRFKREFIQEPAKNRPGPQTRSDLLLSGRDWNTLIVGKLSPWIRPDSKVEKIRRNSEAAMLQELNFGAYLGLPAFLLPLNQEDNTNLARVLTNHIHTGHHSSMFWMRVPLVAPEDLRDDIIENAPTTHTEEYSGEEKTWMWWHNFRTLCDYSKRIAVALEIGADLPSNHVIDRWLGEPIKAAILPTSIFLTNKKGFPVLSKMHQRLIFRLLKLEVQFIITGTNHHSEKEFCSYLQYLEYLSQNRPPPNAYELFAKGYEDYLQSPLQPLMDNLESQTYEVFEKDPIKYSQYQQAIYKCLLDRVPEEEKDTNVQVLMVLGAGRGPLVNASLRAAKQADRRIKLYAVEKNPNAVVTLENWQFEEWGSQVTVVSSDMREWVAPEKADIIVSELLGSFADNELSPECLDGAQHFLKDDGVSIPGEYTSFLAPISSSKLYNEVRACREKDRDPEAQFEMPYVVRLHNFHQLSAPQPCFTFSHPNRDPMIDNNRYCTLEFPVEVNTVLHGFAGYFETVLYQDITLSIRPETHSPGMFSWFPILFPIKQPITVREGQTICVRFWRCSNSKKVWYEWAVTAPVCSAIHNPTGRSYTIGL
DNA (cytosine-5)-methyltransferase 1, sequence (P26358 whole entry): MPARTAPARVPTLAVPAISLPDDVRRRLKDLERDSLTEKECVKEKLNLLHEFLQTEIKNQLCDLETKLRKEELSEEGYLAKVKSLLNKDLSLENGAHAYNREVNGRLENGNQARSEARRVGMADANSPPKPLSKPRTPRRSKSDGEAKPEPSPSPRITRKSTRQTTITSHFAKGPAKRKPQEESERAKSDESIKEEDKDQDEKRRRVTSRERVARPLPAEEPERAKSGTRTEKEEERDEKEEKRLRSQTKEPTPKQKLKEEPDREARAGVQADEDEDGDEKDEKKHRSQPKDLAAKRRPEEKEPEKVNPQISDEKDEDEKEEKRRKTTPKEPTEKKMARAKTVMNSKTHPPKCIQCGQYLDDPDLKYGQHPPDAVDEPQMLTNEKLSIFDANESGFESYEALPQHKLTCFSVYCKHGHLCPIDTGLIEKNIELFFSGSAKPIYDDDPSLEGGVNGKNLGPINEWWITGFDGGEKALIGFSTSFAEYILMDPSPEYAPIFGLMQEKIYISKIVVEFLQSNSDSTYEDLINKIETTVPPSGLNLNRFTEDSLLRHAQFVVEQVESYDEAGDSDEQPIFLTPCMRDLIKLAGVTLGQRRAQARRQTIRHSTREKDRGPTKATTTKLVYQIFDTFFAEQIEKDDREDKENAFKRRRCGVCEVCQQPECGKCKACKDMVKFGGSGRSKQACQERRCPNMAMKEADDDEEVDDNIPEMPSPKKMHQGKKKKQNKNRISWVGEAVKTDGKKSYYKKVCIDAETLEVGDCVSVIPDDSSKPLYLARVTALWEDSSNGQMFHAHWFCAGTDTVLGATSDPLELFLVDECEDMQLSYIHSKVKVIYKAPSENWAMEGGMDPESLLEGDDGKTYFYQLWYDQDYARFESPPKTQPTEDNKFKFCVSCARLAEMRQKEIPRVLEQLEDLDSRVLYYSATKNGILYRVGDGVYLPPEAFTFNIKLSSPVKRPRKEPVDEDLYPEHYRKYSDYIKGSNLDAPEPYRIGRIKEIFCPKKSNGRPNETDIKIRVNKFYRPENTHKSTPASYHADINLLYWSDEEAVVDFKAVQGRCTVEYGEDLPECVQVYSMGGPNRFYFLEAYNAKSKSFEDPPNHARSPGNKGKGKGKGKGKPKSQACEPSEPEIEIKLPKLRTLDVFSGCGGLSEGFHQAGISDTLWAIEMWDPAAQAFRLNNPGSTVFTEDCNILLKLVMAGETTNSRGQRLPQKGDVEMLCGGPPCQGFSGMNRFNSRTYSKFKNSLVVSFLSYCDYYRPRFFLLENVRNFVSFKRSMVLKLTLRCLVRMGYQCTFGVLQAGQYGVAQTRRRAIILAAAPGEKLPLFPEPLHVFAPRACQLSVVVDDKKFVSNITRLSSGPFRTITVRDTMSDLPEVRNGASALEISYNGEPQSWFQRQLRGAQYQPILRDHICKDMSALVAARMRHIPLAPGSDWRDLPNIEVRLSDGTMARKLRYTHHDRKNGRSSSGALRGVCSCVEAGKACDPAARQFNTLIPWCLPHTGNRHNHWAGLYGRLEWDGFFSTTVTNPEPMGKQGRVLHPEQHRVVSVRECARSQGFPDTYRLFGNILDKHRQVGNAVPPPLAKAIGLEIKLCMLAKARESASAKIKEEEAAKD
Histone-lysine N-methyltransferase SUV39H2 (Homo sapiens), sequence (Q9H5I1 whole entry, the tested form may be a part): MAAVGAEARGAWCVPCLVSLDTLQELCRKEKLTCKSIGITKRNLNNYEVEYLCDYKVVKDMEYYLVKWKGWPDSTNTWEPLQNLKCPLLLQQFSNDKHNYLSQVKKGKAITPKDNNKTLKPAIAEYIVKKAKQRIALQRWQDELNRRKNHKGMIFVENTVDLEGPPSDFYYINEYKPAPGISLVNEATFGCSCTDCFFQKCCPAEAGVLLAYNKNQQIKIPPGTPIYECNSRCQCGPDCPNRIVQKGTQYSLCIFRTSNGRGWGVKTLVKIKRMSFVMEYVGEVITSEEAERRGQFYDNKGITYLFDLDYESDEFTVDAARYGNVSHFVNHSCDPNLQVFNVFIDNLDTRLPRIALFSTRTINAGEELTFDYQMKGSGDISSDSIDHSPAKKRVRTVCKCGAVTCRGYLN

inhibition [1]: inactive
inhibition [2]: inactive
IC50 [3]: 2300 nM
Ki [3]: 1150 nM
inhibition (Homo sapiens): inactive
IC50 [4]: 1900 nM
Ki [4]: 950 nM
inhibition [5]: inactive
inhibition [6]: inactive
IC50 [7]: 1500 nM
Ki [7]: 750 nM
inhibition [8]: inactive
inhibition [9]: inactive
IC50 [10]: 2300 nM
Ki [10]: 1150 nM
Compound: Nc1ncnc2c1c(Br)cn2[C@@H]1O[C@H](CSCC[C@H](N)C(=O)O)[C@@H](O)[C@H]1O
